Experimental data published in publication PMC3983950 (Journal of medicinal chemistry, 2012).
Like-named read-outs stand apart in the source and are kept apart here.

Experiments:
ABCG2 = target: T1, ABCG2 (Homo sapiens, UniProt Q9UNQ0); format: cell-based; settings: for class: ranked by apparent affinity and maximal extent of inhibition; for ABCG2 inhibition (in words): at 2 and 10 µM
T1 sequence (Q9UNQ0 1-655): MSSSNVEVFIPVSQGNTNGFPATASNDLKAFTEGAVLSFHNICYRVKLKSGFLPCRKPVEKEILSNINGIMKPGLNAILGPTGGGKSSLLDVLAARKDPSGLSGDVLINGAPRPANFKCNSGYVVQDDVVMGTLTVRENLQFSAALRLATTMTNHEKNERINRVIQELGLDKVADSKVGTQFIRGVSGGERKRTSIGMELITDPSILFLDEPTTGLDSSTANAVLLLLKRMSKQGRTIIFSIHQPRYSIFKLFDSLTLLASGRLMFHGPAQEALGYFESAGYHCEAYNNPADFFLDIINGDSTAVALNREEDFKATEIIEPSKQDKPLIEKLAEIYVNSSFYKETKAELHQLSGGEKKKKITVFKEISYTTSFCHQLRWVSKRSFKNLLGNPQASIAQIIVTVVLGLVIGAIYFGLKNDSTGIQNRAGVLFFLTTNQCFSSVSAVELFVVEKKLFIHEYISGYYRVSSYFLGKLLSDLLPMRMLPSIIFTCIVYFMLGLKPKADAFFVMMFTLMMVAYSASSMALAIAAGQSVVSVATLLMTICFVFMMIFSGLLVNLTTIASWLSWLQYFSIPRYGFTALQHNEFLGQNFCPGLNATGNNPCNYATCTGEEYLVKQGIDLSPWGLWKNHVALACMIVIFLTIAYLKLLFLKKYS

[1] = test system: HEK293-ABCG2 and HEK293-pcDNA3.1 cells; experiment: Cytotoxicity, MTT colorimetric assay, 72 h; format: cell-based, human; settings: for IG50 (cytotoxicity, µM): concentration producing 50% inhibition of cell growth, MTT, 72 h
Outline: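 HEK293-ABCG2 and empty-vector HEK293-pcDNA3.1 cells (DMEM high glucose, 10% FBS, 0.75 mg/mL G418) seeded at 1 × 10^4 cells/well, attached 24 h at 37 °C, 5% CO2. Exposed 72 h to various concentrations of test compound (DMSO stock diluted in medium). MTT (5 mg/mL solution) added for 4 h, formazan dissolved in DMSO, A570 read. Triplicates; viability relative to 0.1% DMSO control (100%).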

SMILES | class (ABCG2; Table 1) | also measured
COc1cccc(/C=C/C(=O)c2c(O)cc(OC)cc2OC)c1 [Compound 31] | 1 (Class 1 included high-affinity inhibitors (IC50 < 1 µM) producing a complete inhibition at both 2 and 10 µM) | IG50 (cytotoxicity, µM) [1]: 10.0 ± 2.1 µM
COc1cc(/C=C/C(=O)c2cn(C)c3ccccc23)cc(OC)c1OC [Compound 36] |  | class (ABCG2; Table 2): 3
COc1cccc(OC)c1C(=O)/C=C/c1cn(C)c2ccccc12 [Compound 43] |  | class (ABCG2; Table 2): 3; ABCG2 inhibition (in words) (ABCG2): especially low, if any, inhibition
COc1cc(O)c(C(=O)/C=C/c2ccccc2)c(OC)c1 [Compound 29] | 2 (Class 2 comprised high-affinity inhibitors producing an incomplete maximal inhibition (limited to 50–75%)) | 
COc1cc(O)c(C(=O)/C=C/c2cc(OC)c(OC)c(OC)c2)c(OC)c1 [Compound 33] | 2 (Class 2 comprised high-affinity inhibitors producing an incomplete maximal inhibition (limited to 50–75%)) | 
COc1cc(/C=C/C(=O)c2c(O)cc(OC)cc2OC)cc(OC)c1 [Compound 28] | 1 (Class 1 included high-affinity inhibitors (IC50 < 1 µM) producing a complete inhibition at both 2 and 10 µM) | IG50 (cytotoxicity, µM) [1]: 6.0 ± 0.4 µM
COc1ccc(/C=C/C(=O)c2c(OC)cc(OC)cc2OC)c(OC)c1 [Compound 14] | 3 | 
COc1cccc(/C=C/C(=O)c2c(OC)cccc2OC)c1 [Compound 3] | 3 | 
COc1ccc(C(=O)/C=C/c2c(OC)cccc2OC)c(O)c1 [Compound 25] | 2 (Class 2 comprised high-affinity inhibitors producing an incomplete maximal inhibition (limited to 50–75%)) | 
COc1ccc(C(=O)/C=C/c2ccc(OC)c(OC)c2)c(O)c1 [Compound 20] | 2 (Class 2 comprised high-affinity inhibitors producing an incomplete maximal inhibition (limited to 50–75%)) | 
COc1cccc(OC)c1/C=C/C(=O)c1cn(C)c2ccccc12 [Compound 38] |  | class (ABCG2; Table 2): 1 (Class 1 included high-affinity inhibitors (IC50 < 1 µM) producing a complete inhibition at both 2 and 10 µM)
CCOc1cccc(OCC)c1C(=O)/C=C/c1ccc(OC)cc1OC [Compound 11] | 3 | 
COc1cccc(OC)c1/C=C/C(=O)c1c(OC)cccc1OC [Compound 4] | 3 | 
COc1ccc(/C=C/C(=O)c2c(OC)cccc2OC)c(OC)c1OC [Compound 6] | 3 | ABCG2 inhibition (in words) (ABCG2): no inhibition at all
COc1cc(/C=C/C(=O)c2ccc(OC)cc2O)cc(OC)c1 [Compound 18] | 2 (Class 2 comprised high-affinity inhibitors producing an incomplete maximal inhibition (limited to 50–75%)) | 
COc1cc(OC)c(C(=O)/C=C/c2cn(C)c3ccccc23)c(OC)c1 [Compound 42] |  | class (ABCG2; Table 2): 3; ABCG2 inhibition (in words) (ABCG2): especially low, if any, inhibition
COc1ccc(C(=O)/C=C/c2cc(OC)ccc2OC)c(O)c1 [Compound 23] | 2 (Class 2 comprised high-affinity inhibitors producing an incomplete maximal inhibition (limited to 50–75%)) | 
COc1ccc(C(=O)/C=C/c2cn(C)c3ccccc23)c(OC)c1 [Compound 40] |  | class (ABCG2; Table 2): 3
COc1cc(OC)c(C(=O)/C=C/c2c(OC)cccc2OC)c(OC)c1 [Compound 15] | 3 | ABCG2 inhibition (in words) (ABCG2): especially low, if any, inhibition
COc1ccc(/C=C/C(=O)c2ccc(OC)cc2OC)c(OC)c1 [Compound 12] | 2 (Class 2 comprised high-affinity inhibitors producing an incomplete maximal inhibition (limited to 50–75%)) | 

SMILES | class (ABCG2; Table 1) | also measured
COc1cc(OC)c(OC)cc1/C=C/C(=O)c1c(OC)cccc1OC [Compound 7] | 3 | 
COc1cc(OC)c(/C=C/C(=O)c2c(O)cc(OC)cc2OC)c(OC)c1 [Compound 32] | 3 | 
COc1cc(OC)c(/C=C/C(=O)c2c(OC)cc(OC)cc2OC)c(OC)c1 [Compound 13] | 3 | 
COc1ccccc1/C=C/C(=O)c1c(OC)cccc1OC [Compound 2] | 3 | 
COc1cc(OC)c(/C=C/C(=O)c2cn(C)c3ccc(OC)cc23)c(OC)c1 [Compound 39] |  | class (ABCG2; Table 2): 1 (Class 1 included high-affinity inhibitors (IC50 < 1 µM) producing a complete inhibition at both 2 and 10 µM); fold lower IG50 than compounds 27 and 38 [1]: 50 fold; IG50 (cytotoxicity, µM) [1]: 1.0 ± 0.1 µM
COc1cc(O)c(C(=O)/C=C/c2ccccc2OC)c(OC)c1 [Compound 30] | 3 | 
CCOc1cc(OCC)c(/C=C/C(=O)c2c(OCC)cc(OCC)cc2OCC)c(OCC)c1 [Compound 16] | 2 (Class 2 comprised high-affinity inhibitors producing an incomplete maximal inhibition (limited to 50–75%)) | 
CCOc1cccc(OCC)c1C(=O)/C=C/c1c(OC)cc(OC)cc1OC [Compound 9] | 3 | 
COc1ccc(/C=C/C(=O)c2cn(C)c3ccccc23)c(OC)c1 [Compound 35] |  | class (ABCG2; Table 2): 3
COc1cccc(OC)c1/C=C/C(=O)c1ccccc1 [Compound 17] | 3 | ABCG2 inhibition (in words) (ABCG2): especially low, if any, inhibition
COc1cc(OC)c(/C=C/C(=O)c2c(OC)cccc2OC)c(OC)c1 [Compound 5] | 3 | 
Cn1cc(/C=C/C(=O)c2cn(C)c3ccccc23)c2ccccc21 [Compound 44, 1,3-diindolylpropenone] |  | class (ABCG2; Table 2): 3
COc1ccc(C(=O)/C=C/c2ccc(OC)cc2OC)c(O)c1 [Compound 26] | 2 (Class 2 comprised high-affinity inhibitors producing an incomplete maximal inhibition (limited to 50–75%)) | 
COc1cc(/C=C/C(=O)c2c(OC)cccc2OC)cc(OC)c1OC [Compound 8] | 3 | ABCG2 inhibition (in words) (ABCG2): low inhibition
COc1cc(OC)c(/C=C/C(=O)c2cn(C)c3ccccc23)c(OC)c1 [Compound 37] |  | class (ABCG2; Table 2): 1 (Class 1 included high-affinity inhibitors (IC50 < 1 µM) producing a complete inhibition at both 2 and 10 µM); IG50 (cytotoxicity, µM) [1]: 4.0 ± 0.2 µM
CCOc1cccc(OCC)c1C(=O)/C=C/c1c(OC)cccc1OC [Compound 10] | 3 | ABCG2 inhibition (in words) (ABCG2): especially low, if any, inhibition
COc1cccc(OC)c1C(=O)/C=C/c1ccccc1 [Compound 1] | 3 | 
COc1cc(O)c(C(=O)/C=C/c2c(OC)cccc2OC)c(OC)c1 [Compound 27] | 1 (Class 1 included high-affinity inhibitors (IC50 < 1 µM) producing a complete inhibition at both 2 and 10 µM) | 
COc1cc(O)c(C(=O)/C=C/c2ccc(OC)c(OC)c2OC)c(OC)c1 [Compound 34] | 3 | 
